From PMC3355950 (The Journal of Neuroscience, 2012) come the findings set out here.

What all share (test): Two-electrode voltage-clamp recordings, Xenopus oocytes
Common to all, as to format: cell-based
(In general: Two-electrode voltage clamp is typically applied to oocytes expressing channels or transporters.)

One test has as its target GluN1/2A-(2D M1M2M3) (Rattus norvegicus, UniProt P35439+Q00959, A555P/A572T/A593R/A604S/F553Y/F579L/F658Y/G610A/H595G/I567T/I571V/K590T/K623R/L565C/N587S/P597S/Q620E/S556A/S569V/S598T/S632L/V575I). The note with it: 100 μM glutamate plus 30 μM glycine; vs GluN1/GluN2A.
A further test deals with GluN1/GluN2A V783A (Rattus norvegicus, UniProt P35439+Q00959, V783A). The note with it: 100 μM glutamate + 3 μM glycine.
In a further test the target is GluN1/GluN2A P527A (Rattus norvegicus, UniProt P35439+Q00959, P527A). The note with it: 100 μM glutamate + 3 μM glycine.
A further test deals with GluN1/2A-(2D S1+S2) (Rattus norvegicus, UniProt P35439+Q00959, A414R/D421P/D675E/D715E/DELINS438-452SQLNRTHSPPPDAPRPE/E427G/E790M/F680L/F708Y/G712R/G740R/G786D/H674Q/I408V/I422A/I755V/K454R/K466R/K472G/K668R/K738M/L425I/M788I/N404Q/N432D/N490D/N491G/N696S/P770R/Q661T/Q703S/Q766H/Q774P/R469H/R681K/R692K/R711P/R741K/S407T/S468A/S538A/S677Y/S719Q/S758T/T426S/T433S/T474S/T663S/T706V/T722A/T793R/T797S/V409A/V430I/V471I/V489I/V501F/V506D/V509I/V521I/V718T/V783L/Y676Q/Y700D/Y754K). The conditions noted are these: 100 μM glutamate plus 30 μM glycine.

The target of another test is GluN1/2A-(2D S1) (Rattus norvegicus, UniProt P35439+Q00959, A414R/D421P/DELINS438-452SQLNRTHSPPPDAPRPE/E427G/I408V/I422A/K454R/K466R/K472G/L425I/N404Q/N432D/N490D/N491G/R469H/S407T/S468A/S538A/T426S/T433S/T474S/V409A/V430I/V471I/V489I/V501F/V506D/V509I/V521I). The note with it: 100 μM glutamate + 3 μM glycine. The method in brief:
(§1)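 cRNA from linearized constructs injected into female Xenopus laevis oocytes. Two-electrode voltage clamp done 3–4 d later at 23°C, holding at −40 mV, in 90 NaCl, 1 KCl, 10 HEPES, 0.5 BaCl₂, 0.01 EDTA (mM), pH 7.4. […] Max inhibition is (control − residual at saturating compound)/control.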

The next test deals with GluN1/2A-(2D ATD) (Rattus norvegicus, UniProt P35439+Q00959+Q62645, A388P/C399P/D398Q/D403T/E353D/E371T/E400V/G345N/H358N/H387Y/K346R/K368R/K374V/K377S/K394G/L348Y/N367T/N380Q/N404Q/P391S/P401D/Q356L/R360S/R386K/S384R/S395R/S397L/T351N/V365S/V389L/Y355F). The conditions noted are these: 100 μM glutamate plus 30 μM glycine; vs GluN1/GluN2A.
The target in a further test is GluN1/2D-(2A S2) (Rattus norvegicus, UniProt P35439+Q62645, A747T/D725Y/D811G/E700D/E740D/H791Q/I813M/K706R/K717R/K766R/K779Y/L705F/L808V/M763K/M815E/P736R/P799Q/Q699H/Q701Y/Q744S/R693K/R737G/R765G/R795P/R818T/S688T/S721N/S728Q/S822T/T686Q/T743V/T783S/V731T/V780I/Y702S/Y733F). The conditions noted are these: 100 μM glutamate + 3 μM glycine. In outline:
as §1

`O=C(NNC(=O)c1ccc(CNS(=O)(=O)c2ccc(F)c(Cl)c2)cc1)c1ccccc1` [TCN-201, 3-chloro-4-fluoro-N-[(4-[(2-(phenylcarbonyl)hydrazino)carbonyl]phenyl)methyl]-benzenesulfonamide]: the “Inhibition by 3 μM TCN-201” value was “did not reduce inhibition” on GluN1/2A-(2D M1M2M3), “abolished” at GluN1/2A-(2D S1+S2) and “did not reduce inhibition” at GluN1/2A-(2D ATD). Further, the “TCN-201 activity Max. % inhibition” value on GluN1/GluN2A V783A worked out at 91 ± 2%; at GluN1/GluN2A P527A it was 91 ± 3%; at GluN1/2A-(2D S1), 97 ± 1%; on GluN1/2D-(2A S2), 91 ± 4%. Also, the “TCN-201 activity nH” value is recorded as 1.1 at GluN1/GluN2A V783A, 1.4 on GluN1/GluN2A P527A, 1.5 on GluN1/2A-(2D S1) and 2.1 on GluN1/2D-(2A S2). Moreover, on GluN1/2A-(2D S1), the “TCN-201 activity IC50” value is recorded as “did not affect TCN-201 sensitivity”.
